High-throughput results: PubChem, several laboratories
An excerpt weighted towards active compounds, which were near 1.6% of everything screened.
TLR4-MyD88 BLA: inhibitors of human TLR4-MyD88 binding | O00206+Q99836 | HeLa CL3-4 TLR4/MyD88 BLA complementation, FRET ratio | inhibition, % at 8.4 µM | 200,000 compounds, 0.18% hits; in the data active = inhibition above about 25%;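 also: 0% = vehicle and 100% = reference inhibitor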
SR-BI DiI inh: mouse SR-BI HDL lipid transfer inhibition; inhibition, % at 12.5 µM; AID 488896; ldlA[mSR-BI] CHO cells, DiI-HDL uptake fluorescence, 3 h; Q61009; 320,000 compounds, 0.96% hits;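 active = mean replicate inhibition of at least 70% and a set share of replicates each scoring 70 or more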;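 also: 0% = median of neutral control wells and 100% = median of positive control wells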
SR-BI DiI-HDL act: activators of SR-BI mediated HDL lipid uptake. CHO ldlA[mSR-BI] cells, DiI-HDL uptake fluorescence, 3 h; 100 = double the neutral-control signal. AID 504775. 320,000 compounds, 0.096% hits. activation, % at 12.5 µM;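 active = mean replicate activation of at least 60% and every replicate at or above 60%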;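 also: 0% = median plate neutral-control signal and 100% = twice that signal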
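Material: SR-BI-overexpressing, LDLR-lacking CHO cells | Dosing: Single compound concentration, delivered by pin transfer | Probe or stimulus: Labelled HDL, 10 µg/mL | Signal: Bottom-read cell fluorescence after medium removal, ex 550/em 595 nm | Schedule: 3 h, 37 °C | Evaluation: HDL uptake via cellular fluorescence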
NOD2 RIPK2 PPI: NOD2-RIPK2 protein interaction inhibition; 360,000 compounds, 0.38% hits; inhibition, % at 4.98 µM; AID 624267; CHO BLA complementation NOD2-RIPK2, CCF4 ratio; in the data active = inhibition above about 21%;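 also: 0% = vehicle only and 100% = reference blocker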
Target sequence (O43353 whole entry, looked up): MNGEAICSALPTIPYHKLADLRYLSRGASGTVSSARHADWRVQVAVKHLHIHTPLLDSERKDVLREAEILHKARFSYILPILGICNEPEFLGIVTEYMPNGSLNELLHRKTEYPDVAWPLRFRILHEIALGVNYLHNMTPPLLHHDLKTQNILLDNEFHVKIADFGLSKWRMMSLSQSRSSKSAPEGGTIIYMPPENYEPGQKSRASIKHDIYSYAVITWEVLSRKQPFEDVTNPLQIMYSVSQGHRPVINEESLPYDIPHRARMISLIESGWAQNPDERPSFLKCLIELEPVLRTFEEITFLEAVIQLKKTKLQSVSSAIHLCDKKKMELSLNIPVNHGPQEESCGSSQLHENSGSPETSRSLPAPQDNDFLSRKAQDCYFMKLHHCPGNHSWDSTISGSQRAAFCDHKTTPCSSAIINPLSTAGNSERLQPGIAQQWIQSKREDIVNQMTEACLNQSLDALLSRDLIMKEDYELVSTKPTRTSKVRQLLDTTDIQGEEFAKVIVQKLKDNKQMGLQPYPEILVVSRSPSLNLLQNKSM
Hep lipid drop: hepatic lipid droplet formation modulation; 240,000 compounds, 0.4% hits; AML12 mouse hepatocytes, oleate lipid droplets, BODIPY imaging; inhibition, % at 6.5 µM; AID 1656;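 active = lipid droplet intensity inhibited by at least 50%, with more than 500 cells counted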
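Assay system: AML12 hepatocytes (mouse); Probe or stimulus: oleic acid at 100 µM to induce lipid droplet formation; Dosing: compound at 6.5 µM only; Schedule: compound with oleate, overnight; Detection: fluorescence imaging, 20x objective, two fields per well; Measure: % inhibition of lipid droplet signal.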
TLR9-MyD88 inh: blocks human TLR9 binding to MyD88. CHO BLA complementation TLR9-MyD88, CCF4 FRET ratio. inhibition, % at 4.98 µM. 340,000 compounds, 0.21% hits. AID 504734;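 active = inhibition above the mean over all tested compounds plus 3 SD, cut at about 21% in these data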;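 also: 0% = DMSO only wells and 100% = clavulanate BLA inhibitor control wells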
Hep lipid conf: hepatic lipid droplet formation inhibition, confirmed; shares compounds with Hep lipid drop; AML12 mouse hepatocytes, BODIPY lipid droplet imaging; droplets induced with 100 µM oleic acid; inhibition, % at 5.2 µM; 870 compounds, 65% hits; AID 463183;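 active = inhibition of lipid droplet metric at least 50%, with more than 300 cells in each of four replicates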;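 also: plate controls were DMSO with oleic acid for no effect and 5 µM Triacsin-C for full effect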
AML12 tox img: AML12 hepatocyte cytotoxicity (counter-screen) | AID 463200 | shares compounds with Hep lipid drop | z-score at 5 µM | AML12 mouse hepatocytes, DAPI nuclear morphology cytotoxicity imaging; hits give high values; cells fed 100 µM oleate overnight | 870 compounds, 3% hits; in the data active = z-score above about 6.3;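 also: compound exposure lasted overnight at 37 °C before fixation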
AML12 tox conf: confirmation of cytotoxicity in AML12 mouse hepatocytes; shares compounds with Hep lipid drop; cytotoxicity, % at 50 µM; 530 tested, under 10 active; AML12 mouse hepatocyte viability, ATP luminescence; cells loaded with 100 µM oleic acid;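 active = cytotoxicity above 50% in each of four replicates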;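 also: compound exposure lasted overnight at 37 °C before the ATP read; 0% = DMSO-treated cells and 100% = wells with no cells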
Active calls of the source: *; ? = inconclusive; nt = no result shown.

SMILES | TLR4-MyD88 BLA | SR-BI DiI inh | SR-BI DiI-HDL act | NOD2 RIPK2 PPI | Hep lipid drop | TLR9-MyD88 inh | Hep lipid conf | AML12 tox img | AML12 tox conf
CCOc1ccccc1NC(=O)CCCNC(=O)Cn1cnc2sc(C)c(C)c2c1=O | nt | 72* | -72 | -9 | 59* | -11 | 64 | -0.053 | 9
CCCOC(=O)c1ccc(NC(=O)CCOc2ccccc2)cc1 | 7 | 5 | -5 | 6 | 52* | -3 | 104* | -0.16 | 14
CCC(=O)N(Cc1ccco1)c1nc(-c2ccc(OC)cc2)cs1 | 14 | 31 | -31 | 1 | 11 | -1 | nt | nt | nt
COc1ccc2oc(=O)c(-c3nc(C)cs3)cc2c1 | -7 | 21 | 1 | 8 | nt | 3 | nt | nt | nt
Cc1cnc(C(=O)N2CCN(S(=O)(=O)c3ccc(F)c(F)c3F)CC2)cn1 | nt | -12 | 12 | 5 | nt | 2 | nt | nt | nt
CN(C(=O)CN1C(=O)NC2(CCc3ccccc32)C1=O)C1CCCCC1 (stereo unspecified) | nt | nt | nt | -6 | nt | nt | nt | nt | nt
CCOc1ccc(CCNC(=O)CCS(=O)(=O)c2ccc(OC)cc2)cc1OCC | 1 | -6 | 6 | 0 | 84* | 1 | 97* | -0.44 | 10
O=C(NCCc1nc2ccccc2[nH]1)c1ccc(Br)o1 | nt | -17 | 17 | 2 | 51* | -5 | 62* | -0.12 | 6
COc1ccc(NC(=O)[C@H](C)NC(=O)[C@@H]2Cc3ccccc3CN2C(=O)OC(C)(C)C)cc1 | nt | -30 | 30 | -8 | 55* | -3 | 91* | -1.1 | 9
COc1ccccc1N1CCN(C(=O)COc2cc(C)ccc2C)CC1 | 8 | 35 | -35 | -15 | 28 | 5 | nt | nt | nt
CCOc1ccc(CCNC(=O)COC(=O)/C=C/c2ccc(C)o2)cc1OCC | nt | 3 | -3 | -1 | 59* | -15 | 91* | -0.68 | 10
O=C1/C(=C/c2ccc([N+](=O)[O-])cc2)CCC1C1CCCC1 (stereo unspecified) | nt | 0 | 0 | -9 | 54* | -2 | 15 | -0.71 | nt
Cc1ccc(-c2[nH]c3ccccc3c2SCCNC(=O)c2ccc(S(=O)(=O)N3CCOCC3)cc2)cc1 | 4 | 50 | -50 | 4 | 54* | 4 | 91* | -0.72 | 1
COc1ccccc1-c1csc(C(C)(O)c2cccc(F)c2)n1 (stereo unspecified) | nt | nt | nt | -13 | nt | nt | nt | nt | nt
CCn1cc(Cl)c(C(=O)Nc2cccc(CN3CCOCC3)c2)n1 | nt | 2 | -2 | 3 | 4 | 7 | nt | nt | nt
CCc1cccc(NC(=O)CCCn2nc(CC)n3c(cc4occc43)c2=O)c1 | nt | 53 | -53 | 7 | 53* | 1 | 94* | -0.16 | 3
CCOc1ccc(C(C)NC(=O)Cc2ccccc2)cc1OCC (stereo unspecified) | 16 | -21 | 21 | -15 | 53* | 7 | 73* | -1.4 | -1
O=C1COc2ccc(C(=O)CSc3ccccc3C(=O)O)cc2N1 | nt | -13 | 13 | 8 | 16 | 6 | nt | nt | nt
CCc1cc(=O)oc2c3c(cc(OCC(=O)N[C@H](C(=O)O)[C@H](C)CC)c12)OC(C)(C)CC3 | nt | 3 | -3 | 0 | -8 | 2 | nt | nt | nt
CCOC(=O)C1=C(C)c2ccccc2N(C(=O)OC)C1(C)C(=O)OCC (stereo unspecified) | nt | -14 | 14 | 4 | nt | 11 | nt | nt | nt
Cc1cc(NC(=O)c2ccc3sc([C@@H]4O[C@H](CO)[C@H](O)[C@H](O)[C@H]4O)nc3c2)n(C)n1 | nt | nt | nt | 7 | nt | nt | nt | nt | nt
COc1ccc(Cl)cc1NC(=O)CCCNC(=O)c1ccc(Cl)cc1 | nt | 18 | -18 | 0 | 44 | 11 | nt | nt | nt
Cc1nn(-c2ccccc2)c2c1C(c1ccc(Cl)cc1)N(c1ccccc1)C(=O)N2 (stereo unspecified) | 6 | 7 | -7 | -5 | -6 | 1 | nt | nt | nt
CCCC1(c2ccccc2)NC(=O)N(CC(=O)Nc2cc(C)ccc2OC)C1=O (stereo unspecified) | nt | 6 | -6 | -4 | 56* | -3 | 87* | -0.48 | 13
CCOc1ccc(CCNC(=O)c2cc3sc(Cl)cc3n2C)cc1OCC | -6 | 46 | -46 | -9 | 89* | 6 | 107* | 0.67 | 4
SMILES | TLR4-MyD88 BLA | SR-BI DiI inh | SR-BI DiI-HDL act | NOD2 RIPK2 PPI | Hep lipid drop | TLR9-MyD88 inh | Hep lipid conf | AML12 tox img | AML12 tox conf
CC1(C(=O)NS(=O)(=O)c2cccc(Cl)c2)CCN1C(=O)C1(c2ccccc2)CC1 (stereo unspecified) | nt | nt | nt | -6 | nt | nt | nt | nt | nt
C/C(=N\Nc1ccc(S(=O)(=O)Nc2ccccc2)cc1[N+](=O)[O-])c1ccc(N2CCOCC2)cc1 | 4 | nt | nt | -4 | 51* | -8 | 72* | -0.2 | 22
COC(=O)c1ccc2c(c1)NC(=O)C(N(CC(C)C)CC(C)C)S2 (stereo unspecified) | nt | nt | nt | -7 | 84* | 5 | 15 | -0.35 | nt
O=C1c2ccccc2C2=Nc3ccccc3SC(c3cccc(F)c3)C12 (stereo unspecified) | 3 | ? | -71 | 9 | 66* | 0 | 65 | 8.8* | nt
CCC(=O)N(Cc1ccc(S(N)(=O)=O)cc1)C1CC(=O)N(c2ccc(OC)cc2)C1=O (stereo unspecified) | 9 | 1 | -1 | 4 | -3 | -2 | nt | nt | nt
CCOc1ccc(CCNC(=O)c2cc(C)nc3ccccc23)cc1OCC | nt | 30 | -30 | 7 | 62* | -6 | 71* | 0.041 | 17
O=C(COC(=O)COc1ccc2c(c1)CCC2)Nc1ccccc1C(F)(F)F | nt | -28 | 28 | -3 | nt | -9 | nt | nt | nt
COc1cc(C(=O)Nc2ccc3c(c2)OCO3)ccc1OCc1c(C)noc1C | 7 | 63 | -63 | 5 | 10 | -5 | nt | nt | nt
Cc1ccc(S(=O)(=O)c2c(C(=O)c3ccccc3)cnc3cc4c(cc23)OCCO4)cc1 | -1 | 4 | -4 | -11 | -19 | 2 | nt | nt | nt
CCC1=C(OC(=O)N(CC)CC)N2C(=O)OC(=NCC3CC3)[C@]2(Cc2ccccc2)[C@H]2C1=CC[C@H]1C(=O)N(CC)C(=O)[C@H]12 | nt | -33 | 33 | -2 | -4 | -1 | nt | nt | nt
C=CCC(=O)N1CCC(n2nccc2NC(=O)CCOc2ccccc2)CC1 | nt | -25 | 25 | 2 | 61* | 0 | 19 | -0.46 | nt
